Experimental data reported in publication PMC10871333 (bioRxiv, 2024).
“And” between values parts separate entries of the source, which are not always exact repeats. Identical values can stand only once.

Columns and labels:
HP1α = settings: ref [27]; cited from earlier work
HP1α-DNA condensates [1] = target: T1, HP1α-DNA condensates (Homo sapiens, UniProt P45973); experiment: FRAP of Alexa-488 labeled HP1α in HP1α-DNA condensates; assay type: physicochemical; settings: for FRAP dynamics of HP1α, in words: HP1α-DNA condensates, all three DNA lengths, no histone peptide
T1 sequence (P45973 whole entry): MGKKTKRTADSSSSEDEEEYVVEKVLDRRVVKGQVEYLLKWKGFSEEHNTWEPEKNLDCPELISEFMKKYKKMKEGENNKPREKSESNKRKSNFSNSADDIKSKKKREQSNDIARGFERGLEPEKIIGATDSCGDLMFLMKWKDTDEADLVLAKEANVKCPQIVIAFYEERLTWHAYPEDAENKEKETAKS
Procedure, shortened: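 Alexa-488 maleimide-labeled HP1α (~1%) mixed with unlabeled protein to 20uM in 70mM KCl, 20mM HEPES, 1mM DTT, pH 7.4. DNA 40nM (2.5kbp) to 9nM (10kbp), with or without H3K9me3 peptide up to 42μM, at 23°C. A 0.5–1um area bleached on a spinning-disc confocal. Recovery was fitted to an exponential to give mobile fraction (I0) and half-time ln(2)/β.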

[2] = test system: DNA (2.5kbp, 4kbp, 10kbp); experiment: Phase separation of HP1α with DNA of different length; assay type: physicochemical
Procedure, shortened: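 HP1α was 0.22um-filtered, buffer-exchanged and mixed with dsDNA to 20uM HP1α (12.5–20μM tested) and nanomolar DNA. Buffer was 70mM KCl, 20mM HEPES, 1mM DTT, pH 7.5, in a 7ul reaction at 23°C on Pluronic F-127–treated slides. Imaging used wide-field DIC with a ×40 air objective at t=0 and 60 min.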

HP1α-DNA condensates [3] = target: T1, HP1α-DNA condensates; experiment: Microrheology; assay type: physicochemical
Procedure, shortened: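 HP1α at 20 μM with 40nM 2.5kbp, 20nM 4kbp or 9nM 10kbp DNA, with or without 10 or 42μM H3K9me3 peptide. 200nm carboxylated fluorescent beads were embedded and tracked on a spinning-disc confocal (x63/1.4NA oil) at 200ms interval, 1000 frames, 10–50ms exposure, 23°C ± 2°C. Beads near boundaries were avoided. 2D MSD was time- and ensemble-averaged, and α was taken as the log-log slope versus lag time.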

[4] = 70mM KCl, 20mM HEPES, 1mM DTT, pH 7.5
[5] = with HP1α 12.5μM-20μM, 70mM KCl, 20mM HEPES, 1mM DTT, pH 7.5

Substance: H3K4me3: human N-terminal histone H3 tail (residues 1–22) with trimethylation of lysine 4, purchased from Bachem
- binding of HP1α chromodomain to histone H3 mark (HP1α): does not bind

Substance: unmodified H3: unmodified human N-terminal histone H3 tail (residues 1–22), purchased from Bachem
- binding of HP1α chromodomain to histone H3 mark (HP1α): does not bind

Substance: HP1α: Recombinantly expressed and purified HP1α (MW = 22kDa) from Biomatik Corporation
- FRAP dynamics of HP1α, in words (HP1α-DNA condensates [1]): remain dynamic
- FRAP dynamics of HP1α, in words (HP1α-DNA condensates [1]; listed as HP1a): rapid recovery
- morphology with 4kbp DNA (9nM or 15nM) at t=0min and t=60min ([2]; 20μM HP1α, DIC 40x): spherical condensates can be seen
- morphology change with 10kbp DNA (9nM or 15nM) over 1hour ([2]; 20μM HP1α, t=0min and t=60min, DIC 40x): changes in the morphology (from asymmetric to spherical)
- assembly morphology with 10kbp DNA [2, 4]: assemblies with an asymmetric morphology were initially observed before transitioning to spherical droplets
- droplet morphology with 2.5kbp and 4kbp DNA [2, 4]: spherical droplets appeared instantaneously
- time of transition from asymmetric to spherical droplets with 10kbp DNA [2, 4]: ≤ 1 h
- solubility / phase behavior of HP1α in the absence of DNA ([2]; same HP1α concentration, 70mM KCl, 20mM HEPES, 1mM DTT, pH 7.5): remains soluble
- phase separation with DNA ([2]; three DNA lengths (2500, 4000, 10000 bp) at nanomolar concentrations, 70mM KCl, 20mM HEPES, 1mM DTT, pH 7.5, 23°C, DIC 40x): undergoes phase separation
- DNA concentration inducing phase separation, 2500 bp DNA [2, 5]: 30 nM
- DNA concentration inducing phase separation, 10000 bp DNA [2, 5]: 9 nM
- average diffusive exponent α, 10kbp DNA condensates (HP1α-DNA condensates [3]; 20 μM HP1α and 9nM 10kbp DNA, no peptide, 200nm beads, 200ms interval, 23°C): 0.58±0.05
- average diffusive exponent α, 4kbp DNA condensates (HP1α-DNA condensates [3]; 20 μM HP1α and 20nM 4kbp DNA, no peptide, 200nm beads, 200ms interval, 23°C): 0.72±0.02
- diffusive exponent α, 2.5kbp DNA condensates (HP1α-DNA condensates [3]; 20 μM HP1α and 40nM 2.5kbp DNA, no peptide, 200nm beads, 200ms interval, 23°C): 0.85±0.06 and ~ 0.85±0.06

Substance: H3K9me3: human N-terminal histone H3 tail (residues 1–22) with trimethylated lysine 9, purchased from Bachem [reference compound]
- mobile fraction of HP1α in condensates with peptide, 10μM peptide (HP1α-DNA condensates [1]; H3K9me3 peptide 10μM, Alexa488-HP1α, 2.5kbp DNA condensates, FRAP): ~ 100%
- binding of HP1α chromodomain to histone H3 mark (HP1α): recognizes and binds specifically
- decrease in α with H3K9me3 compared with lengthening the DNA to 10kbp (HP1α-DNA condensates [3]; 2.5kb DNA condensates): more pronounced
